Source: ChEMBL document CHEMBL1157817, “2-aminoimidazole amino acids as inhibitors of the binuclear manganese metalloenzyme human arginase I” (J Med Chem, 2010)
The source made the active and inactive calls. The rule behind the calls is not given here.

Columns and labels:
Arginase-1 [1] = biological target: T1, Arginase-1 (Homo sapiens, UniProt P05089); assay: Inhibition of human recombinant full length arginase 1 expressed in Escherichia coli BL21(DE3) by fixed point assay
T1 sequence (P05089 whole entry): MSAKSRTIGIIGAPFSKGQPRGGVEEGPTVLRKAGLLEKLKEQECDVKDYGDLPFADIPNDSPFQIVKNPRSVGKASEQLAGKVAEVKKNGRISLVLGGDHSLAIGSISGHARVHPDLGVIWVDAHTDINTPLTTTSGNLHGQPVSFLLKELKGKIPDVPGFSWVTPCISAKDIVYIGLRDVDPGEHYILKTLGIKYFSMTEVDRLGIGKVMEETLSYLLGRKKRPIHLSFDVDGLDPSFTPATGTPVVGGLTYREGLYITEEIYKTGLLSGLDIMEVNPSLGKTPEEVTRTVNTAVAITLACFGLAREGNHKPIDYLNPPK

Mus musculus [2] = assay: Antiinflammatory activity in ovalbumin-sensitized and challenged BALB/c mouse model assessed as attenuation of methacholine-induced increase in central airways responsiveness at 85 ug/g administered via nebulization 24 hrs after ovalbumin challenge measured after 15 mins; type: functional, organism-based
Outline: (§1)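 Mice OVA-sensitized, then nebulized 6% OVA in PBS (or PBS alone) 25 min/day on days 14–20. Day 21, 24 h after last challenge: ketamine 50 mg/kg plus xylazine 10 mg/kg, intubated, ventilator-based resistance measured. Baseline resistance re-measured 15 min after drug. Then nebulized methacholine (0–100 mg/mL in PBS) dose-response via ventilator circuit. Maximum R and RN read; means ± SE, n = 12/group.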

Arginase-1 [3] = biological target: T1, Arginase-1; assay: Inhibition of human recombinant full length arginase 1 expressed in Escherichia coli BL21(DE3) by surface plasmon resonance assay
[4] = biological target: T2, Nitric oxide synthase, inducible (Mus musculus, UniProt P29477); assay: Inhibition of mouse recombinant iNOS
T2 sequence (P29477 whole entry): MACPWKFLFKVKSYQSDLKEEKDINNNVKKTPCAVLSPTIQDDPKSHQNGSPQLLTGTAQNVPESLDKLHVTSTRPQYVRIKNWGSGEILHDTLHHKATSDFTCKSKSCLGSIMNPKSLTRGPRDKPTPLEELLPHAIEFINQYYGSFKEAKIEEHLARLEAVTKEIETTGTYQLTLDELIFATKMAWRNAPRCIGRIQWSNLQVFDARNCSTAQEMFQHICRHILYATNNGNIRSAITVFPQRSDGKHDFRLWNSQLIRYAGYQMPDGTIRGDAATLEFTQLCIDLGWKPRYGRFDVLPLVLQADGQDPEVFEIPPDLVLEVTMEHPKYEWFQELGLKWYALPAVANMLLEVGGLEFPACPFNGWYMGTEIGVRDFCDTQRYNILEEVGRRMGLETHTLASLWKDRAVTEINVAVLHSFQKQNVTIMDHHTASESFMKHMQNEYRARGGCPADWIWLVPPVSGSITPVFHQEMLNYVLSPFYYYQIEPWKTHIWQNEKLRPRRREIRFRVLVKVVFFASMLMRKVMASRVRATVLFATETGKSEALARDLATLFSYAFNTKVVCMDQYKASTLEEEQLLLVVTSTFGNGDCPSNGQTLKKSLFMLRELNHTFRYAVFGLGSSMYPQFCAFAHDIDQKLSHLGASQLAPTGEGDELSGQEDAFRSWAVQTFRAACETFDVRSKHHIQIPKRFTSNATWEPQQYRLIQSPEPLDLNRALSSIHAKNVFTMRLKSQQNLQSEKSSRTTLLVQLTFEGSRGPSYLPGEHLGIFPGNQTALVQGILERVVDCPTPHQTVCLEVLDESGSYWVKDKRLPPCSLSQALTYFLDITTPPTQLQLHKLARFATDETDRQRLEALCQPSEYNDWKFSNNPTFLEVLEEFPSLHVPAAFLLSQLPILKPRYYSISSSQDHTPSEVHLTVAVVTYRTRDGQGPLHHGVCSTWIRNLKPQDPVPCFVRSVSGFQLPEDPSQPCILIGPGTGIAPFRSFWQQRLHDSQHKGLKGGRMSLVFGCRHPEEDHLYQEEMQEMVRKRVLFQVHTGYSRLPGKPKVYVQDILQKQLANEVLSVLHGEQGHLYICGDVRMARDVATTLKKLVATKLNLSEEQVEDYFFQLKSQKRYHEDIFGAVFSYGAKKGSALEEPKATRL

Nitric oxide synthase 1 = Nitric oxide synthase 1 (Rattus norvegicus, UniProt P29476); assay: Inhibition rat recombinant nNOS
Mus musculus [5] = assay: Antiinflammatory activity in ovalbumin-sensitized and challenged BALB/c mouse model assessed as attenuation of methacholine-induced maximum total lung resistance at 85 ug/g administered via nebulization 24 hrs after ovalbumin challenge measured after 15 mins; type: functional, organism-based; outline: as §1

Chain of Nitric oxide synthase 1 (P29476 whole entry): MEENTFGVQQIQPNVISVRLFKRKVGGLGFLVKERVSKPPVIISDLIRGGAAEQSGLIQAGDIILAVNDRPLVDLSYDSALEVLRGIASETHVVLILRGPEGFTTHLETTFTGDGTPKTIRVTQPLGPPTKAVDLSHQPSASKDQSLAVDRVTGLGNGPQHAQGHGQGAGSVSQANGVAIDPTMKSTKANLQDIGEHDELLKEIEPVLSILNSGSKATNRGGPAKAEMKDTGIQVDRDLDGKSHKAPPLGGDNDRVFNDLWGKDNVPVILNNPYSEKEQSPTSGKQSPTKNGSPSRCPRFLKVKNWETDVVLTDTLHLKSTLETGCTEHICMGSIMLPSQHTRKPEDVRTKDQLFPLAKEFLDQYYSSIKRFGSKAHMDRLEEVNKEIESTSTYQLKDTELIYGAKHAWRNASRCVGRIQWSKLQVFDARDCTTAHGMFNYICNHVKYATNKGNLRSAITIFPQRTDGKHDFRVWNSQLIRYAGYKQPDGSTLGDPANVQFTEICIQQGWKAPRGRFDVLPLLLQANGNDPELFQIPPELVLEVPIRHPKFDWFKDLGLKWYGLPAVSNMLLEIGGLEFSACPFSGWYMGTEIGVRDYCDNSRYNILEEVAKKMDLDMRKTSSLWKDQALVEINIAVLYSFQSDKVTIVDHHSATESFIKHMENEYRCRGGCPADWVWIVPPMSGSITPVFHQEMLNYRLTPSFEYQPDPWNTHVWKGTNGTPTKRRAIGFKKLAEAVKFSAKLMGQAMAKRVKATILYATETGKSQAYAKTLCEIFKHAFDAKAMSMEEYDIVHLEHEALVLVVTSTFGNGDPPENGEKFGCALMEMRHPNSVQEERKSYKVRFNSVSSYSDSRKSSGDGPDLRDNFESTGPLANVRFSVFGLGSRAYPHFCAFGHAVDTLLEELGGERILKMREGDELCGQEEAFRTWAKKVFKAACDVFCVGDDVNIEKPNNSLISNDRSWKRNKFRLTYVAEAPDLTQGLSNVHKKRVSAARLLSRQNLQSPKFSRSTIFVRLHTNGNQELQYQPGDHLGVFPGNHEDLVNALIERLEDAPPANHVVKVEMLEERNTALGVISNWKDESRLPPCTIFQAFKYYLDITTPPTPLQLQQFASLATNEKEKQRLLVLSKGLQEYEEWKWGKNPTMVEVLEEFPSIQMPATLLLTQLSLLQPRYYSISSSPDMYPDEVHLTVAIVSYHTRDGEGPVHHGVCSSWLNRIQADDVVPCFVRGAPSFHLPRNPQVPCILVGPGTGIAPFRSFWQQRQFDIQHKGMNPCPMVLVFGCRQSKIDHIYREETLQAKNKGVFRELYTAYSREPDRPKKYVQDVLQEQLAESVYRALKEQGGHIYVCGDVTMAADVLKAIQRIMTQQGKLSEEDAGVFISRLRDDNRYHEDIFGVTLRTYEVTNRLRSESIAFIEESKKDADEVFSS

Ki (Arginase-1 [1]) | Kd (Arginase-1 [3]) | IC50 [4] | IC50 (Nitric oxide synthase 1) | SMILES | inhibition (Mus musculus [2]) | inhibition (Mus musculus [5])
3600 µM | – | – | – | Nc1ncc[nH]1 | – | –
4 µM | 2 µM | 480 µM | 135 µM | Nc1nccn1CCC[C@H](N)C(=O)O | Active | Active
500 µM | – | – | – | N[C@@H](CCCNc1ncc[nH]1)C(=O)O | – | –
